Results published in ChEMBL document CHEMBL5724801, “EUbOPEN Chemogenomics Library - Multiplex” (2024).
Several values for one entry are separate records, joined by “and”; a condition that tells them apart may be missing. Identical values can stand only once.

Test system: Fibroblast
Experiment: Multiplex assay against human fibroblast
Format: toxicity, cell-based
Summary of the method: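 Four dyes were applied at seeding to live cells: Hoechst33342, BioTracker Green Microtubule Cytoskeleton Dye, MitoTracker Red and Annexin V Alexa Fluor 680. Imaging after compound addition used a CQ1 microscope at 37°C and 5% CO2. CellPathfinder machine-learning gating then sorted cells into Hoechst high-intensity objects or normal cells, normal cells into healthy, pyknosed or fragmented nuclei, and pyknosed cells into mitotic or apoptotic, with tubulin, mitochondrial-mass and membrane-permeability phenotypes given as per cents of healthy-nucleus cells.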

[1] = 12 h, 1 µM, compound concentration 1 uM
[2] = 12 h, 10 µM, compound concentration 10 uM
[3] = 24 h, 1 µM, compound concentration 1 uM
[4] = 24 h, 10 µM, compound concentration 10 uM
[5] = 48 h, 1 µM, compound concentration 1 uM
[6] = 48 h, 10 µM, compound concentration 10 uM

For `COc1c(C)cc(NC(=O)c2nn(Cc3ccc(F)cc3)c3c2CN(C(=O)c2ccc[nH]2)C[C@]3(C)C(N)=O)cc1C`, the “Population Apoptotic (%)” value [1] was 42% and 46%, the “Population Fragmented Nuclei (%)” value [1] was 21% and 16% and the “Population Healthy Nuclei (%)” value [1] was 58% and 51%. The “Population Hoechst High Intensity Objects (%)” value [1] was 2% and 3%, the “Population Membrane Permeable-Phenotype (%)” value [1] was 1% and 6% and the “Population Mitochondria Different-Phenotype (%)” value [1] was 18% and 11%. The “Population Mitotic Cells (%)” value [1] was 57% and 53%, the “Population Normal (%)” value [1] was 97% and 96% and the “Population Pyknosed Nuclei (%)” value [1] was 20% and 31%. For the same compound, the “Population Tubulin-Different-Phenotype (%)” value [1] was 64% and 72%, the “Total Cell Count” value [1] was 95 and 86 and the “Population Apoptotic (%)” value [2] was 47% and 52%. The “Population Fragmented Nuclei (%)” value [2] was 12% and 29%, the “Population Healthy Nuclei (%)” value [2] was 58% and 38% and the “Population Hoechst High Intensity Objects (%)” value [2] was 1% and 2%. The “Population Membrane Permeable-Phenotype (%)” value [2] was 0% and 6%, the “Population Mitochondria Different-Phenotype (%)” value [2] was 25% and 30% and the “Population Mitotic Cells (%)” value [2] was 52% and 47%. The “Population Normal (%)” value [2] was 98% and 97%, the “Population Pyknosed Nuclei (%)” value [2] was 29% and 32% and the “Population Tubulin-Different-Phenotype (%)” value [2] was 90%. The “Total Cell Count” value [2] was 166 and 115, the “Population Apoptotic (%)” value [3] was 66% and 48% and the “Population Fragmented Nuclei (%)” value [3] was 25% and 31%. For the same compound, the “Population Healthy Nuclei (%)” value [3] was 61% and 38%, the “Population Hoechst High Intensity Objects (%)” value [3] was 3% and 6% and the “Population Membrane Permeable-Phenotype (%)” value [3] was 1% and 8%. For the same compound, the “Population Mitochondria Different-Phenotype (%)” value [3] was 17%, the “Population Mitotic Cells (%)” value [3] was 33% and 51% and the “Population Normal (%)” value [3] was 96% and 93%. The “Population Pyknosed Nuclei (%)” value [3] was 12% and 30%, the “Population Tubulin-Different-Phenotype (%)” value [3] was 45% and 67% and the “Total Cell Count” value [3] was 96 and 95. For the same compound, the “Population Apoptotic (%)” value [4] was 65% and 43%, the “Population Fragmented Nuclei (%)” value [4] was 14% and 30% and the “Population Healthy Nuclei (%)” value [4] was 64% and 47%. The “Population Hoechst High Intensity Objects (%)” value [4] was 3% and 4%, the “Population Membrane Permeable-Phenotype (%)” value [4] was 0% and 8% and the “Population Mitochondria Different-Phenotype (%)” value [4] was 47% and 26%. The “Population Mitotic Cells (%)” value [4] was 34% and 56%, the “Population Normal (%)” value [4] was 96% and 95% and the “Population Pyknosed Nuclei (%)” value [4] was 20% and 21%. For the same compound, the “Population Tubulin-Different-Phenotype (%)” value [4] was 90% and 82%, the “Total Cell Count” value [4] was 159 and 110 and the “Population Apoptotic (%)” value [5] was 87% and 70%. For the same compound, the “Population Fragmented Nuclei (%)” value [5] was 29% and 34%, the “Population Healthy Nuclei (%)” value [5] was 61% and 45% and the “Population Hoechst High Intensity Objects (%)” value [5] was 7% and 5%. The “Population Membrane Permeable-Phenotype (%)” value [5] was 0% and 10%, the “Population Mitochondria Different-Phenotype (%)” value [5] was 10% and the “Population Mitotic Cells (%)” value [5] was 12% and 29%. For the same compound, the “Population Normal (%)” value [5] was 92% and 94%, the “Population Pyknosed Nuclei (%)” value [5] was 8% and 19% and the “Population Tubulin-Different-Phenotype (%)” value [5] was 45% and 69%. For the same compound, the “Total Cell Count” value [5] was 99 and 91, the “Population Apoptotic (%)” value [6] was 60% and 77% and the “Population Fragmented Nuclei (%)” value [6] was 22% and 41%. For the same compound, the “Population Healthy Nuclei (%)” value [6] was 60% and 51%, the “Population Hoechst High Intensity Objects (%)” value [6] was 4% and 2% and the “Population Membrane Permeable-Phenotype (%)” value [6] was 0% and 3%. For the same compound, the “Population Mitotic Cells (%)” value [6] was 39% and 22%, the “Population Normal (%)” value [6] was 95% and 97% and the “Population Pyknosed Nuclei (%)” value [6] was 17% and 7%. For the same compound, the “Population Tubulin-Different-Phenotype (%)” value [6] was 92% and 75% and the “Total Cell Count” value [6] was 166 and 122.
`COc1cc2ncnc(Nc3ccc(Oc4ccccc4)cc3C)c2cc1OC.Cl` was tested, and the “Population Apoptotic (%)” value [1] was 11.11% and 23.33%, the “Population Fragmented Nuclei (%)” value [1] was 12.3% and 7.85% and the “Population Healthy Nuclei (%)” value [1] was 63.64% and 76.44%. The “Population Hoechst High Intensity Objects (%)” value [1] was 0%, the “Population Membrane Permeable-Phenotype (%)” value [1] was 5.04% and 3.42% and the “Population Mitochondria Different-Phenotype (%)” value [1] was 8.4% and 12.33%. For the same compound, the “Population Mitotic Cells (%)” value [1] was 88.89% and 76.67%, the “Population Normal (%)” value [1] was 100% and the “Population Pyknosed Nuclei (%)” value [1] was 24.06% and 15.71%. For the same compound, the “Population Tubulin-Different-Phenotype (%)” value [1] was 15.13% and 13.7%, the “Total Cell Count” value [1] was 187 and 191 and the “Population Apoptotic (%)” value [2] was 10.77% and 17.02%. The “Population Fragmented Nuclei (%)” value [2] was 14.61% and 11.16%, the “Population Healthy Nuclei (%)” value [2] was 48.88% and 68.67% and the “Population Hoechst High Intensity Objects (%)” value [2] was 0%. For the same compound, the “Population Membrane Permeable-Phenotype (%)” value [2] was 3.45% and 10.62%, the “Population Mitochondria Different-Phenotype (%)” value [2] was 29.89% and 25% and the “Population Mitotic Cells (%)” value [2] was 89.23% and 82.98%. For the same compound, the “Population Normal (%)” value [2] was 100%, the “Population Pyknosed Nuclei (%)” value [2] was 36.52% and 20.17% and the “Population Tubulin-Different-Phenotype (%)” value [2] was 58.62% and 66.88%. For the same compound, the “Total Cell Count” value [2] was 178 and 233, the “Population Apoptotic (%)” value [3] was 0% and 16.67% and the “Population Fragmented Nuclei (%)” value [3] was 10.95% and 4.57%. The “Population Healthy Nuclei (%)” value [3] was 74.29% and 80.2%, the “Population Hoechst High Intensity Objects (%)” value [3] was 0% and the “Population Membrane Permeable-Phenotype (%)” value [3] was 5.77% and 1.9%. The “Population Mitochondria Different-Phenotype (%)” value [3] was 7.05% and 6.33%, the “Population Mitotic Cells (%)” value [3] was 100% and 83.33% and the “Population Normal (%)” value [3] was 100%. For the same compound, the “Population Pyknosed Nuclei (%)” value [3] was 14.76% and 15.23%, the “Population Tubulin-Different-Phenotype (%)” value [3] was 15.38% and 12.66% and the “Total Cell Count” value [3] was 210 and 197. The “Population Fragmented Nuclei (%)” value [4] was 20.69% and 12.5%, the “Population Healthy Nuclei (%)” value [4] was 59.48% and 79.49% and the “Population Hoechst High Intensity Objects (%)” value [4] was 0%. The “Population Membrane Permeable-Phenotype (%)” value [4] was 4.35% and 4.03%, the “Population Mitochondria Different-Phenotype (%)” value [4] was 25.36% and 23.39% and the “Population Mitotic Cells (%)” value [4] was 95.65% and 76%. For the same compound, the “Population Normal (%)” value [4] was 100%, the “Population Pyknosed Nuclei (%)” value [4] was 19.83% and 8.01% and the “Population Tubulin-Different-Phenotype (%)” value [4] was 65.22% and 70.16%. For the same compound, the “Total Cell Count” value [4] was 232 and 312, the “Population Apoptotic (%)” value [5] was 14.29% and 18.75% and the “Population Fragmented Nuclei (%)” value [5] was 14.46% and 12.14%. The “Population Healthy Nuclei (%)” value [5] was 77.11% and 80.1%, the “Population Hoechst High Intensity Objects (%)” value [5] was 0% and the “Population Membrane Permeable-Phenotype (%)” value [5] was 1.04% and 1.21%. The “Population Mitochondria Different-Phenotype (%)” value [5] was 11.98% and 4.85%, the “Population Mitotic Cells (%)” value [5] was 85.71% and 81.25% and the “Population Normal (%)” value [5] was 100%. The “Population Pyknosed Nuclei (%)” value [5] was 8.43% and 7.77%, the “Population Tubulin-Different-Phenotype (%)” value [5] was 8.33% and 15.76% and the “Total Cell Count” value [5] was 249 and 206. For the same compound, the “Population Apoptotic (%)” value [6] was 14.29% and 28.57%, the “Population Fragmented Nuclei (%)” value [6] was 17.05% and 16.67% and the “Population Healthy Nuclei (%)” value [6] was 78.98% and 81.45%. The “Population Hoechst High Intensity Objects (%)” value [6] was 0%, the “Population Membrane Permeable-Phenotype (%)” value [6] was 4.68% and 4.95% and the “Population Mitochondria Different-Phenotype (%)” value [6] was 11.15% and 6.93%. The “Population Mitotic Cells (%)” value [6] was 85.71% and 71.43%, the “Population Normal (%)” value [6] was 100% and the “Population Pyknosed Nuclei (%)” value [6] was 3.98% and 1.88%. The “Population Tubulin-Different-Phenotype (%)” value [6] was 51.8% and 63.04% and the “Total Cell Count” value [6] was 352 and 372.
